Active and inactive are the calls of the source. The calls are words filed in the database; no cut-off is given here.
Molecular target: T1, Peroxisome proliferator-activated receptor alpha (Homo sapiens) (UniProt Q07869)
T1 sequence (whole entry): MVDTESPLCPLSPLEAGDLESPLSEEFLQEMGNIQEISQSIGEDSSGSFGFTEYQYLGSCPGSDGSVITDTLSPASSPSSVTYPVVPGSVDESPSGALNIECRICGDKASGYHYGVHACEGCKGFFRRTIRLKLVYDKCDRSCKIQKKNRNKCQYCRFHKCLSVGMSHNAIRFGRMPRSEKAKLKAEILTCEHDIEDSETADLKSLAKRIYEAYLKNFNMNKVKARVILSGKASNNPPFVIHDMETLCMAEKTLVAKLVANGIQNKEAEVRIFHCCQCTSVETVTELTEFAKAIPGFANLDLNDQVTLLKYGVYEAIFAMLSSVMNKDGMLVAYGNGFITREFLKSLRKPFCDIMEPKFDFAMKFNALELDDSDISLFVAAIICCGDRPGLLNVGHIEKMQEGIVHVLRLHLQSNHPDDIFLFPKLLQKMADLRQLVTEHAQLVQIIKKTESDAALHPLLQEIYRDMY
Assay: Displacement of [3H]-agonist from human PPARalpha expressed in baculovirus infecetd Sf9 cells system up to 30 uM after 10 hrs in presence of DR2 by scintillation proximity assay
Details: not given
Outline: (§1)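 PPAR alpha, delta and gamma binding and functional activity were each tested at concentrations up to 30 µM.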

SMILES	Activity
CC#C[C@@H](CC(=O)O)c1ccc(OCc2ccc3nc(-c4ccc(OC(F)F)cc4)nn3c2)cc1	inactive
CC#C[C@@H](CC(=O)O)c1ccc(OCc2ccc3nc(-c4ccc(C(C)C)cc4)nn3c2)cc1	inactive
CC#C[C@@H](CC(=O)O)c1ccc(OCc2ccc3nc(-c4ccc(C#N)cc4)nn3c2)cc1	inactive

Molecular target: T2, Peroxisome proliferator-activated receptor delta (Homo sapiens) (UniProt Q03181)
T2 sequence (whole entry): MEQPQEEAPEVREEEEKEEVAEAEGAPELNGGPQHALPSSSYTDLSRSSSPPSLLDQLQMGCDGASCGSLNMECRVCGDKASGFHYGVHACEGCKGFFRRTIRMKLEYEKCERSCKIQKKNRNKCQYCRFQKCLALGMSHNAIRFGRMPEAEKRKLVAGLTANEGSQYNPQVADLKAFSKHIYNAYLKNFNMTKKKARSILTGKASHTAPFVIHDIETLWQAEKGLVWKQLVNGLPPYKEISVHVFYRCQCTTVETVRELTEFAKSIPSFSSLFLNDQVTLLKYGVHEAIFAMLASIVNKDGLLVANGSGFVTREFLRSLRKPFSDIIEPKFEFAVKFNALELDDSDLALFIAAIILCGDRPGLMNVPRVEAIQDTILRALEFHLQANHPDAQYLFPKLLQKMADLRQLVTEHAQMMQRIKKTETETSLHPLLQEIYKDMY
Assay: Agonist activity at GAL4-fused human PPARdelta expressed in African green monkey CV1 cells up to 30 uM after 24 hrs by luciferase reporter gene assay
Assay type: cell-based
Details: not given
Outline: as §1

SMILES	Activity
CC#C[C@@H](CC(=O)O)c1ccc(OCc2ccc3nc(-c4ccc(OC(F)F)cc4)nn3c2)cc1	inactive
CC#C[C@@H](CC(=O)O)c1ccc(OCc2ccc3nc(-c4ccc(C(C)C)cc4)nn3c2)cc1	inactive
CC#C[C@@H](CC(=O)O)c1ccc(OCc2ccc3nc(-c4ccc(C#N)cc4)nn3c2)cc1	inactive

Molecular target: Free fatty acid receptor 1 (Rattus norvegicus, UniProt Q8K3T4)
Assay: Agonist activity at rat PK-tagged GPR40 expressed in human U2OS cells assessed as EA-tagged beta-arrestin recruitment after 90 mins in presence of 1 % heat inactivated FBS by beta-galactosidase reporter gene assay
Assay type: cell-based
Details: not given
Outline: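 β-Arrestin recruitment used rat GPR40 in the presence of 1% FBS. EC50 and % maximal stimulation are reported with SEM and n.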

Sequence of Free fatty acid receptor 1 (Rattus norvegicus, UniProt Q8K3T4) (Q8K3T4 whole entry): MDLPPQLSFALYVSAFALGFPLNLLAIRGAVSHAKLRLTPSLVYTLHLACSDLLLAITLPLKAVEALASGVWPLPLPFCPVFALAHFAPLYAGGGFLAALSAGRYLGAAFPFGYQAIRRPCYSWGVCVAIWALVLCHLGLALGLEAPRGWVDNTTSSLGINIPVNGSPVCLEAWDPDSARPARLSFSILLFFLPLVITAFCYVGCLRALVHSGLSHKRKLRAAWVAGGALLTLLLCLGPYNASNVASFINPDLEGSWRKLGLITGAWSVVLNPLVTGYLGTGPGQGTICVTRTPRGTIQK

SMILES	EC50 [nM]
CC#C[C@@H](CC(=O)O)c1ccc(OCc2ccc3nc(-c4ccc(OC(F)F)cc4)nn3c2)cc1	98
CC#C[C@@H](CC(=O)O)c1ccc(OCc2ccc3nc(-c4ccc(C(C)C)cc4)nn3c2)cc1	30
CC#C[C@@H](CC(=O)O)c1ccc(OCc2ccc3nc(-c4ccc(C#N)cc4)nn3c2)cc1	216

Molecular target: T3, Free fatty acid receptor 1 (Homo sapiens, UniProt O14842)
Assay: Agonist activity at human GPR40 receptor expressed in HEK293 cells assessed as increase in intracellular calcium flux after 2.5 hrs measured over 3 mins by calcium 4 dye-based FLIPR assay
Assay type: functional, cell-based
Details: not given
Outline: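 Calcium flux was read by FLIPR in cells carrying recombinant human GPR40. Percent stimulation is relative to the response to 100 µM linoleic acid. EC50 is reported with SEM and n.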

T3 sequence (O14842 whole entry): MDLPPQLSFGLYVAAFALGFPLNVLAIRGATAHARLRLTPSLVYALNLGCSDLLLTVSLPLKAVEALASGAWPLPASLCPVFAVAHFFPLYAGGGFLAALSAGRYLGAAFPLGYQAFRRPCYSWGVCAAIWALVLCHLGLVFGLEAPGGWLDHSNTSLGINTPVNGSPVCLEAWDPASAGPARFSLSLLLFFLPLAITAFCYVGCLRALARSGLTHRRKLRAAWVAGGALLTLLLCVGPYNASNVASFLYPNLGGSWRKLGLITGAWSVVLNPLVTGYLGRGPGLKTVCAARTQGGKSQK

SMILES	EC50 [nM]
CC#C[C@@H](CC(=O)O)c1ccc(OCc2ccc3nc(-c4ccc(OC(F)F)cc4)nn3c2)cc1	1
CC#C[C@@H](CC(=O)O)c1ccc(OCc2ccc3nc(-c4ccc(C(C)C)cc4)nn3c2)cc1	2
CC#C[C@@H](CC(=O)O)c1ccc(OCc2ccc3nc(-c4ccc(C#N)cc4)nn3c2)cc1	9

Test system: 3T3-L1
Assay: Induction of adipogenesis in mouse 3T3L1 cells
Assay type: functional, cell-based
Details: not given
Outline: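 Adipogenesis was assessed in 3T3-L1 cells.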

SMILES	Activity
CC#C[C@@H](CC(=O)O)c1ccc(OCc2ccc3nc(-c4ccc(OC(F)F)cc4)nn3c2)cc1	inactive
CC#C[C@@H](CC(=O)O)c1ccc(OCc2ccc3nc(-c4ccc(C(C)C)cc4)nn3c2)cc1	inactive
CC#C[C@@H](CC(=O)O)c1ccc(OCc2ccc3nc(-c4ccc(C#N)cc4)nn3c2)cc1	inactive

Molecular target: T2, Peroxisome proliferator-activated receptor delta (Homo sapiens)
Assay: Displacement of [3H]-agonist from human PPARdelta expressed in baculovirus infecetd Sf9 cells system up to 30 uM after 10 hrs in presence of DR2 by scintillation proximity assay
Details: not given
Outline: as §1

SMILES	Activity
CC#C[C@@H](CC(=O)O)c1ccc(OCc2ccc3nc(-c4ccc(OC(F)F)cc4)nn3c2)cc1	inactive
CC#C[C@@H](CC(=O)O)c1ccc(OCc2ccc3nc(-c4ccc(C(C)C)cc4)nn3c2)cc1	inactive
CC#C[C@@H](CC(=O)O)c1ccc(OCc2ccc3nc(-c4ccc(C#N)cc4)nn3c2)cc1	inactive

Molecular target: T3, Free fatty acid receptor 1
Assay: Competitive displacement of [3H]-TAK-875 from full length human recombinant GPR40 expressed in HEK293 cell membranes after 2 hrs by scintillation counting
Details: not given
Outline: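 Binding was measured as competitive inhibition of [3H]-TAK875 (fasiglifam) binding to membranes from cells overexpressing recombinant human GPR40. Ki is reported with SEM and n.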

SMILES	Ki [nM]
CC#C[C@@H](CC(=O)O)c1ccc(OCc2ccc3nc(-c4ccc(OC(F)F)cc4)nn3c2)cc1	60
CC#C[C@@H](CC(=O)O)c1ccc(OCc2ccc3nc(-c4ccc(C(C)C)cc4)nn3c2)cc1	32
CC#C[C@@H](CC(=O)O)c1ccc(OCc2ccc3nc(-c4ccc(C#N)cc4)nn3c2)cc1	35

Test system: not listed separately
Assay: Protein binding in plasma (unknown origin) by equilibrium dialysis assay
Assay type: ADME, cell-free
Details: read-out: PPB

SMILES	fraction unbound
CC#C[C@@H](CC(=O)O)c1ccc(OCc2ccc3nc(-c4ccc(OC(F)F)cc4)nn3c2)cc1	< 0.01
CC#C[C@@H](CC(=O)O)c1ccc(OCc2ccc3nc(-c4ccc(C(C)C)cc4)nn3c2)cc1	< 0.01
CC#C[C@@H](CC(=O)O)c1ccc(OCc2ccc3nc(-c4ccc(C#N)cc4)nn3c2)cc1	< 0.01

Molecular target: T3, Free fatty acid receptor 1
Assay: Agonist activity at human PK-tagged GPR40 expressed in HEK293 cells assessed as EA-tagged beta-arrestin recruitment after 90 mins in presence of 1 % heat inactivated FBS by beta-galactosidase reporter gene assay
Assay type: cell-based
Details: not given

SMILES	EC50 [nM]
CC#C[C@@H](CC(=O)O)c1ccc(OCc2ccc3nc(-c4ccc(OC(F)F)cc4)nn3c2)cc1	166
CC#C[C@@H](CC(=O)O)c1ccc(OCc2ccc3nc(-c4ccc(C(C)C)cc4)nn3c2)cc1	67
CC#C[C@@H](CC(=O)O)c1ccc(OCc2ccc3nc(-c4ccc(C#N)cc4)nn3c2)cc1	443

Molecular target: T1, Peroxisome proliferator-activated receptor alpha (Homo sapiens)
Assay: Agonist activity at GAL4-fused human PPARalpha expressed in African green monkey CV1 cells up to 30 uM after 24 hrs by luciferase reporter gene assay
Assay type: cell-based
Details: not given
Outline: as §1

SMILES	Activity
CC#C[C@@H](CC(=O)O)c1ccc(OCc2ccc3nc(-c4ccc(OC(F)F)cc4)nn3c2)cc1	inactive
CC#C[C@@H](CC(=O)O)c1ccc(OCc2ccc3nc(-c4ccc(C(C)C)cc4)nn3c2)cc1	inactive
CC#C[C@@H](CC(=O)O)c1ccc(OCc2ccc3nc(-c4ccc(C#N)cc4)nn3c2)cc1	inactive

Molecular target: Free fatty acid receptor 1 (Rattus norvegicus) (UniProt Q8K3T4)
Assay: Agonist activity at rat PK-tagged GPR40 expressed in human U2OS cells assessed as EA-tagged beta-arrestin recruitment after 90 mins in presence of 1 % heat inactivated FBS by beta-galactosidase reporter gene assay relative to untreated control
Assay type: cell-based
Details: not given

Sequence of Free fatty acid receptor 1 (Rattus norvegicus) (Q8K3T4 whole entry): as the sequence (Q8K3T4 whole entry) above

SMILES	%max [%]
CC#C[C@@H](CC(=O)O)c1ccc(OCc2ccc3nc(-c4ccc(OC(F)F)cc4)nn3c2)cc1	142
CC#C[C@@H](CC(=O)O)c1ccc(OCc2ccc3nc(-c4ccc(C(C)C)cc4)nn3c2)cc1	123
CC#C[C@@H](CC(=O)O)c1ccc(OCc2ccc3nc(-c4ccc(C#N)cc4)nn3c2)cc1	125

Molecular target: T4, Peroxisome proliferator-activated receptor gamma (Homo sapiens) (UniProt P37231)
T4 sequence (whole entry): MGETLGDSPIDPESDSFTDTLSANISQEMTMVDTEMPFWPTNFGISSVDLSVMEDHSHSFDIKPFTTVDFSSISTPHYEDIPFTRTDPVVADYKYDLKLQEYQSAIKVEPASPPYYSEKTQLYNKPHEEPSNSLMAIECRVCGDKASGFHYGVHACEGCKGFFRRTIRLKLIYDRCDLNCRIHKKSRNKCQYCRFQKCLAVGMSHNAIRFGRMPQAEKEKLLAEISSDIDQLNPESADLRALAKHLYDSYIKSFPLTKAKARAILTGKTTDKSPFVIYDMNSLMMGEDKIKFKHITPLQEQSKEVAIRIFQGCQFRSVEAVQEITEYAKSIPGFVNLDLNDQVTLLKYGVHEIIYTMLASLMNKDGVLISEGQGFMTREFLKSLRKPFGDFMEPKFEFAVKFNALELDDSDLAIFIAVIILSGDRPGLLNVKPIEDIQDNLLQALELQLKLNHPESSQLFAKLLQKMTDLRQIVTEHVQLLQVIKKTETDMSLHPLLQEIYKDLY
Assay: Agonist activity at […] human PPARgamma expressed in African green monkey CV1 cells up to 30 uM after 24 hrs by luciferase reporter gene assay
Assay type: cell-based
Details: not given
Outline: as §1

SMILES	Activity
CC#C[C@@H](CC(=O)O)c1ccc(OCc2ccc3nc(-c4ccc(OC(F)F)cc4)nn3c2)cc1	inactive
CC#C[C@@H](CC(=O)O)c1ccc(OCc2ccc3nc(-c4ccc(C(C)C)cc4)nn3c2)cc1	inactive
CC#C[C@@H](CC(=O)O)c1ccc(OCc2ccc3nc(-c4ccc(C#N)cc4)nn3c2)cc1	inactive

Molecular target: T4, Peroxisome proliferator-activated receptor gamma (Homo sapiens)
Assay: Displacement of [3H]-agonist from human PPARgamma expressed in baculovirus infecetd Sf9 cells system up to 30 uM after 10 hrs in presence of DR2 by scintillation proximity assay
Details: not given
Outline: as §1

SMILES	Activity
CC#C[C@@H](CC(=O)O)c1ccc(OCc2ccc3nc(-c4ccc(OC(F)F)cc4)nn3c2)cc1	inactive
CC#C[C@@H](CC(=O)O)c1ccc(OCc2ccc3nc(-c4ccc(C(C)C)cc4)nn3c2)cc1	inactive
CC#C[C@@H](CC(=O)O)c1ccc(OCc2ccc3nc(-c4ccc(C#N)cc4)nn3c2)cc1	inactive

Molecular target: T3, Free fatty acid receptor 1
Assay: Agonist activity at human GPR40 receptor expressed in HEK293 cells assessed as increase in intracellular calcium flux after 2.5 hrs measured over 3 mins in presence of 0.1% serum albumin by calcium 4 dye-based FLIPR assay
Assay type: functional, cell-based
Details: not given

SMILES	Activity
CC#C[C@@H](CC(=O)O)c1ccc(OCc2ccc3nc(-c4ccc(OC(F)F)cc4)nn3c2)cc1	Active
CC#C[C@@H](CC(=O)O)c1ccc(OCc2ccc3nc(-c4ccc(C(C)C)cc4)nn3c2)cc1	Active
CC#C[C@@H](CC(=O)O)c1ccc(OCc2ccc3nc(-c4ccc(C#N)cc4)nn3c2)cc1	Active

Molecular target: T3, Free fatty acid receptor 1
Assay: Agonist activity at human PK-tagged GPR40 expressed in HEK293 cells assessed as EA-tagged beta-arrestin recruitment after 90 mins in presence of 1 % heat inactivated FBS by beta-galactosidase reporter gene assay relative to untreated control
Assay type: cell-based
Details: not given

SMILES	%max [%]
CC#C[C@@H](CC(=O)O)c1ccc(OCc2ccc3nc(-c4ccc(OC(F)F)cc4)nn3c2)cc1	127
CC#C[C@@H](CC(=O)O)c1ccc(OCc2ccc3nc(-c4ccc(C(C)C)cc4)nn3c2)cc1	154
CC#C[C@@H](CC(=O)O)c1ccc(OCc2ccc3nc(-c4ccc(C#N)cc4)nn3c2)cc1	124

Molecular target: T3, Free fatty acid receptor 1
Assay: Agonist activity at human GPR40 receptor expressed in HEK293 cells assessed as increase in intracellular calcium flux after 2.5 hrs measured over 3 mins by calcium 4 dye-based FLIPR assay relative to linoleic acid
Assay type: functional, cell-based
Set-up: Activity: concentration or dose not given beside the values
Details: not given
Outline: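 Human GPR40 calcium flux was read on FLIPR. Percent stimulation is expressed against the response to 100 uM linoleic acid.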

SMILES	Activity [%]
CC#C[C@@H](CC(=O)O)c1ccc(OCc2ccc3nc(-c4ccc(OC(F)F)cc4)nn3c2)cc1	64
CC#C[C@@H](CC(=O)O)c1ccc(OCc2ccc3nc(-c4ccc(C(C)C)cc4)nn3c2)cc1	65
CC#C[C@@H](CC(=O)O)c1ccc(OCc2ccc3nc(-c4ccc(C#N)cc4)nn3c2)cc1	65

Reference: ChEMBL document CHEMBL4024777, “Discovery of LY3104607: A Potent and Selective G Protein-Coupled Receptor 40 (GPR40) Agonist with Optimized Pharmacokinetic Properties to Support Once Daily Oral Treatment in Patients with Type 2 Diabetes Mellitus” (J Med Chem, 2018)
